Legend:
[1] = Metabolic stability in dog liver S9 fraction assessed as compound remaining at 10 uM after 60 mins by HPLC analysis in presence of NADP; type: ADME, subcellular, Canis lupus familiaris; details: read-out: Stability
Outline: (§1)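 Liver or intestinal S9 at final 1 mg/mL in 50 mM potassium phosphate, with or without NADPH-regenerating system (1.3 mM NADP, 3.3 mM glucose-6-phosphate, 0.4 U/mL G6PDH, 3.3 mM MgCl₂); 10 min preincubation at 37 °C; compound at final 10 μM; samples at start and 60 min quenched in cold acetonitrile, centrifuged, HPLC; % parent remaining.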

[2] = Metabolic stability in dog intestine S9 fraction assessed as compound remaining at 10 uM after 60 mins by HPLC analysis in presence of NADP; type: ADME, tissue-based, Canis lupus familiaris; details: read-out: Stability; outline: as §1
[3] = Metabolic stability in rat liver S9 fraction assessed as compound remaining at 10 uM after 60 mins by HPLC analysis in absence of NADP; type: ADME, subcellular; details: read-out: Stability
Outline: (§2)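 Rat liver or intestinal S9 at 1 mg/mL final in 50 mM potassium phosphate, with or without NADPH-regenerating system (final 1.3 mM NADP, 3.3 mM glucose-6-phosphate, 0.4 U/mL G6P dehydrogenase, 3.3 mM MgCl2). Preincubated 10 min at 37 °C with shaking, started with compound at 10 μM final. Samples taken at 0 and 60 min, quenched in cold acetonitrile, centrifuged, and parent disappearance measured by HPLC.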

[4] = Metabolic stability in dog liver S9 fraction assessed as compound remaining at 10 uM after 60 mins by HPLC analysis in absence of NADP; type: ADME, subcellular, Canis lupus familiaris; details: read-out: Stability; outline: as §1
[5] = Metabolic stability in cynomolgus monkey intestine S9 fraction assessed as compound remaining at 10 uM after 60 mins by HPLC analysis in presence of NADP; type: ADME, tissue-based, Macaca fascicularis; details: read-out: Stability; outline: as §1
[6] = Metabolic stability in rat liver S9 fraction assessed as compound remaining at 10 uM after 60 mins by HPLC analysis in presence of NADP; type: ADME, subcellular; details: read-out: Stability; outline: as §2
[7] = Metabolic stability in dog intestine S9 fraction assessed as compound remaining at 10 uM after 60 mins by HPLC analysis in absence of NADP; type: ADME, tissue-based, Canis lupus familiaris; details: read-out: Stability; outline: as §1
[8] = Metabolic stability in cynomolgus monkey intestine S9 fraction assessed as compound remaining at 10 uM after 60 mins by HPLC analysis in absence of NADP; type: ADME, tissue-based, Macaca fascicularis; details: read-out: Stability; outline: as §1
[9] = Metabolic stability in cynomolgus monkey liver S9 fraction assessed as compound remaining at 10 uM after 60 mins by HPLC analysis in absence of NADP; type: ADME, subcellular, Macaca fascicularis; details: read-out: Stability; outline: as §1
[10] = Metabolic stability in human liver S9 fraction assessed as compound remaining at 10 uM after 60 mins by HPLC analysis in absence of NADP; type: ADME, subcellular; details: read-out: Stability; outline: as §1
[11] = Metabolic stability in mouse plasma assessed as compound remaining at 1 ug/ml after 30 mins; type: ADME, cell-free; details: read-out: Stability
Hepatitis C virus = experiment: Antiviral activity against HCV1b infected in human HuH7 cells assessed as inhibition of viral replication after 48 hrs by luciferase reporter gene assay; type: functional, organism-based, Hepacivirus hominis; details: genotype 1b, Huh-7, 48 h
Outline: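 Huh7 cells carrying genotype 1b bicistronic subgenomic replicon, seeded 2 × 10⁴/well without G-418; compounds added 18-24 h later, 48 h exposure; 3× or 4× serial dilutions over 0.0001-10 μM in triplicate/quadruplicate; Renilla luciferase read-out versus untreated cells; EC₅₀ by four-parameter sigmoidal nonlinear regression; at least three independent assays.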

[12] = Cytotoxicity against human HuH7 cells after 72 hrs by celltiter-glo assay; type: cell-based, Huh-7
Outline: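 Replicon 1b Huh7 cells seeded 2 × 10⁴/well; after 24 h, 11 serial 2× dilutions from 100 μM (three repeats each) with no-compound control; 72 h at 37 °C, CO₂, log-phase growth; viability by CellTiter-Glo luminescence; CC₅₀ = concentration giving 50% signal.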

[13] = Metabolic stability in rat intestine S9 fraction assessed as compound remaining at 10 uM after 60 mins by HPLC analysis in absence of NADP; type: ADME, tissue-based; details: read-out: Stability; outline: as §2
[14] = Metabolic stability in cynomolgus monkey liver S9 fraction assessed as compound remaining at 10 uM after 60 mins by HPLC analysis in presence of NADP; type: ADME, subcellular, Macaca fascicularis; details: read-out: Stability; outline: as §1
[15] = Metabolic stability in human liver S9 fraction assessed as compound remaining at 10 uM after 60 mins by HPLC analysis in presence of NADP; type: ADME, subcellular; details: read-out: Stability; outline: as §1
[16] = Metabolic stability in human intestine S9 fraction assessed as compound remaining at 10 uM after 60 mins by HPLC analysis in absence of NADP; type: ADME, tissue-based; details: read-out: Stability; outline: as §1
[17] = Metabolic stability in human intestine S9 fraction assessed as compound remaining at 10 uM after 60 mins by HPLC analysis in presence of NADP; type: ADME, tissue-based; details: read-out: Stability; outline: as §1
[18] = Metabolic stability in rat intestine S9 fraction assessed as compound remaining at 10 uM after 60 mins by HPLC analysis in presence of NADP; type: ADME, tissue-based; details: read-out: Stability; outline: as §2
[19] = Metabolic stability in mouse plasma assessed as compound remaining at 1 ug/ml after 4 hrs; type: ADME, cell-free; details: read-out: Stability
[20] = Metabolic stability in dog plasma assessed as compound remaining at 1 ug/ml after 30 mins; type: ADME, cell-free, Canis lupus familiaris; details: read-out: Stability
Outline: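 Duplicate incubations; compound at final 1 μg/mL in plasma preincubated and kept at […]; samples taken at 30 or 240 min, quenched with ice-cold acetonitrile, centrifuged, supernatant diluted with water; parent quantified by LC-MS/MS (Polar-RP column, formic acid water/acetonitrile gradient, positive ion mode); % remaining reported.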

Liver [21] = experiment: Dose normalized AUC in ICR mouse liver at 50 mg/kg, po by LC-MS/MS analysis; type: ADME, organism-based; design: dose 50 mg/kg, route oral; details: in vivo
Liver [22] = experiment: AUC (0 to 24 hrs) in ICR mouse liver at 50 mg/kg, po by LC-MS/MS analysis; type: ADME, organism-based; design: time < 24 hr, dose 50 mg/kg, route oral; details: in vivo
[23] = Cmax in ICR mouse plasma at 50 mg/kg, po by LC-MS/MS analysis; type: ADME, organism-based; design: dose 50 mg/kg, route oral
Plasma = experiment: Dose normalized AUC in ICR mouse plasma at 50 mg/kg, po by LC-MS/MS analysis; type: ADME, organism-based; design: dose 50 mg/kg, route oral; details: in vivo
Homo sapiens = species on record: Homo sapiens; experiment: Metabolic stability in human plasma assessed as compound remaining at 1 ug/ml after 30 mins
Liver [24] = experiment: AUC (0 to 6 hrs) in ICR mouse liver at 50 mg/kg, po by LC-MS/MS analysis; type: ADME, organism-based; design: time < 6 hr, dose 50 mg/kg, route oral; details: in vivo

Row | SMILES | remaining at 1 h, 10 µM [1] [%] | remaining at 1 h, 10 µM [2] [%] | remaining at 1 h, 10 µM [4] [%] | remaining at 1 h, 10 µM [7] [%] | remaining at 1 h, 10 µM [10] [%] | remaining at 0.5 h, 1 ug/ml [11] [%] | EC50 (Hepatitis C virus) [nM] | CC50 at 72 h [12] [nM] | remaining at 1 h, 10 µM [15] [%] | remaining at 1 h, 10 µM [16] [%] | remaining at 1 h, 10 µM [17] [%] | remaining at 0.5 h, 1 ug/ml [20] [%] | AUC (Liver [21]) [ng·h/g] | Cmax [23] [ng/mL] | AUC (Plasma) [ng·h/mL] | remaining at 0.5 h, 1 ug/ml (Homo sapiens) [%] | AUC (Liver [24]) [ng·h/g] | further results
1 | CC(C)OC(=O)[C@H](C)NP(=O)(OC[C@H]1O[C@@H](n2cnc3c(=O)[nH]c(N)nc32)[C@](C)(O)[C@@H]1O)Oc1cccc2ccccc12 (stereo partly drawn) | 81 | 66 | 91 | 68 | 41 | 14 | 170 | > 100000 | 27 | 85 | 65 | – | – | – | – | – | – | remaining at 1 h, 10 µM [3]: 28%; remaining at 1 h, 10 µM [5]: 48%; remaining at 1 h, 10 µM [6]: 25%; remaining at 1 h, 10 µM [8]: 87%; remaining at 1 h, 10 µM [9]: 86%; remaining at 1 h, 10 µM [13]: 76%; remaining at 1 h, 10 µM [14]: 0%; remaining at 1 h, 10 µM [18]: 77%
2 | C[C@H](NP(=O)(OC[C@H]1O[C@@H](n2cnc3c(=O)[nH]c(N)nc32)[C@](C)(O)[C@@H]1O)Oc1ccc2ccccc2c1)C(=O)OCc1ccccc1 (stereo partly drawn) | 33 | 23 | 28 | 27 | 29 | 0.7 | 170 | > 50000 | 14 | 23 | 24 | – | – | – | – | – | – | –
3 | COC(=O)[C@H](CCSC)NP(=O)(OC[C@H]1O[C@@H](n2cnc3c(=O)[nH]c(N)nc32)[C@](C)(O)[C@@H]1O)Oc1cccc2ccccc12 (stereo partly drawn) | 40 | 56 | 57 | – | 14 | 76 | 280 | > 100000 | 3 | 27 | 42 | – | – | – | – | – | – | –
4 | CC[C@H](C)[C@H](NP(=O)(OC[C@H]1O[C@@H](n2cnc3c(=O)[nH]c(N)nc32)[C@](C)(O)[C@@H]1O)Oc1cccc2ccccc12)C(=O)OCc1ccccc1 (stereo partly drawn) | 64 | 87 | 84 | 96 | 83 | 100 | 900 | > 50000 | 29 | 74 | 52 | – | – | – | – | – | – | remaining at 1 h, 10 µM [3]: 78%; remaining at 1 h, 10 µM [5]: 29%; remaining at 1 h, 10 µM [6]: 37%; remaining at 1 h, 10 µM [8]: 95%; remaining at 1 h, 10 µM [9]: 89%; remaining at 4 h, 1 ug/ml [19]: 95%; remaining at 1 h, 10 µM [13]: 70%; remaining at 1 h, 10 µM [14]: 0%; remaining at 1 h, 10 µM [18]: 71%
5 | CC(C)[C@H](NP(=O)(OC[C@H]1O[C@@H](n2cnc3c(=O)[nH]c(N)nc32)[C@](C)(O)[C@@H]1O)Oc1cccc2ccccc12)C(=O)OC1CCCCC1 (stereo partly drawn) | – | – | – | – | – | 95 | 1000 | > 100000 | – | – | – | 95 | 77 | 185 | 33 | 97 | 815 | AUC (Liver [22]): 3860 ng·h/g
6 | CC(C)[C@H](NP(=O)(OC[C@H]1O[C@@H](n2cnc3c(=O)[nH]c(N)nc32)[C@](C)(O)[C@@H]1O)Oc1cccc2ccccc12)C(=O)OCc1ccccc1Cl (stereo partly drawn) | – | – | – | – | – | 69 | 430 | > 100000 | – | – | – | 100 | 18 | 518 | 49 | 77 | 880 | –
7 | CC(C)[C@H](NP(=O)(OC[C@H]1O[C@@H](n2cnc3c(=O)[nH]c(N)nc32)[C@](C)(O)[C@@H]1O)Oc1cccc2ccccc12)C(=O)OCc1ccc(Cl)cc1 (stereo partly drawn) | – | – | – | – | – | 94 | 620 | – | – | – | – | 89 | 18 | 339 | 88 | 95 | 920 | –
8 | COC(=O)[C@H](C)NP(=O)(OC[C@H]1O[C@@H](n2cnc3c(=O)[nH]c(N)nc32)[C@](C)(O)[C@@H]1O)Oc1cccc2ccccc12 (stereo partly drawn) | 67 | 50 | 85 | 54 | 40 | 1.7 | 210 | > 50000 | 20 | 63 | 60 | – | – | – | – | – | – | –
